{"source": "paper PMC8859974", "about": "(Journal of medicinal chemistry, 2019)", "key": {"[1]": {"biological_target": "T1, PA-CMG2 interaction (Homo sapiens, UniProt P58335, C175A/R40C)", "T1 sequence (P58335 40-217 R40C/C175A)": "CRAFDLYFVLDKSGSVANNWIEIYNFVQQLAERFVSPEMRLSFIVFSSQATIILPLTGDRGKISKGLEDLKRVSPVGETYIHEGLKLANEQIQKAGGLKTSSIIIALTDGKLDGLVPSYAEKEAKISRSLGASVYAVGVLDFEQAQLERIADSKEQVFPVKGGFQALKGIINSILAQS", "test": "CMG2-PA FRET assay", "assay_type": "binding", "conditions": "for inhibitory effect on CMG2-PA interaction (in words): FRET assay", "how_it_was_run": "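After AF546 dispensing, 32 nM PA-AF488 solution was added and the mix incubated 4 h. Excitation 485 nm; emission 535 and 595 nm. Artifact-filtered Em595/Em535 FRET ratio was converted to % inhibition against an interaction control (100%) and an EDTA no-interaction control (0%).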"}, "[2]": {"system": "bFGF-induced angiogenesis", "conditions": "oral or intraperitoneal administration; cited from earlier work"}, "[3]": {"biological_target": "T1, PA-CMG2 interaction", "conditions": "cited from earlier work"}, "[4]": {"system": "EA.hy926 cells", "test": "CellASIC microfluidic chemotactic endothelial cell migration", "assay_type": "cell-based", "conditions": "Homo sapiens, EA.hy 926, 12 h, read-out: Best fit IC50, chemotactic endothelial cell migration"}, "[5]": {"assay_type": "in vivo, mice"}}}
{"smiles": "O=C(O[C@@H]1OC[C@@H](OC(=O)c2ccc(O)c(O)c2O)[C@@H](OC(=O)c2ccc(O)c(O)c2O)[C@H]1OC(=O)c1ccc(O)c(O)c1O)c1ccc(O)c(O)c1O", "note": "[compound 23, β-D-Ribopiranose tetrakis(2,3,4-trihydroxybenzoate)]", "values": [{"measurement": "inhibitory effect on CMG2-PA interaction (in words)", "setting": "[1]", "value": "no inhibitory effect"}]}
{"smiles": "O=C(O[C@H]1OC[C@@H](OC(=O)c2ccc(O)c(O)c2O)[C@@H](OC(=O)c2ccc(O)c(O)c2O)[C@H]1OC(=O)c1ccc(O)c(O)c1O)c1ccc(O)c(O)c1O", "note": "[compound 22, α-D-Ribopiranose tetrakis(2,3,4-trihydroxybenzoate)]", "values": [{"measurement": "inhibitory effect on CMG2-PA interaction (in words)", "setting": "[1]", "value": "no inhibitory effect"}]}
{"smiles": "O=C(OC[C@H]1O[C@H](O[C@H]2[C@H](OC(=O)c3cc(O)c(O)c(O)c3)[C@@H](OC(=O)c3cc(O)c(O)c(O)c3)[C@H](OC(=O)c3cc(O)c(O)c(O)c3)O[C@@H]2COC(=O)c2cc(O)c(O)c(O)c2)[C@H](OC(=O)c2cc(O)c(O)c(O)c2)[C@@H](OC(=O)c2cc(O)c(O)c(O)c2)[C@@H]1OC(=O)c1cc(O)c(O)c(O)c1)c1cc(O)c(O)c(O)c1", "note": "[compound 25, β-D-Maltose octakis(3,4,5-trihydroxybenzoate)]", "values": [{"measurement": "inhibitory effect on CMG2-PA interaction (in words)", "setting": "[1]", "value": "did not inhibit CMG2-PA interaction"}]}
{"smiles": "O=C(OC[C@H]1O[C@@H](OC(=O)c2cc(O)c(O)c(O)c2)[C@H](OC(=O)c2cc(O)c(O)c(O)c2)[C@@H](OC(=O)c2cc(O)c(O)c(O)c2)[C@@H]1OC(=O)c1cc(O)c(O)c(O)c1)c1cc(O)c(O)c(O)c1", "note": "[compound 1, 1,2,3,4,6-penta-O-galloyl-ß-D-glucopyranose]", "values": [{"measurement": "angiogenesis in the mouse corneal micropocket assay", "setting": "[2]", "value": "inhibits angiogenesis"}, {"measurement": "IC50 of binding to CMG2", "setting": "[3]", "value": "submicromolar"}]}
{"smiles": "CCCOC(=O)c1cc(O)c(O)c(O)c1", "note": "[propyl gallate]", "values": [{"measurement": "inhibitory activity", "setting": "[3]; concentrations up to 300 μM", "value": "do not showed any inhibitory activity"}]}
{"smiles": "O=C(OC[C@@H](OC(=O)c1ccc(O)c(O)c1O)[C@@H]1O[C@H](OC(=O)c2ccc(O)c(O)c2O)[C@H](OC(=O)c2ccc(O)c(O)c2O)[C@H]1OC(=O)c1ccc(O)c(O)c1O)c1ccc(O)c(O)c1O", "note": "[compound 15, α-D-Galactofuranose pentakis(2,3,4-trihydroxybenzoate)]", "values": [{"measurement": "IC50", "setting": "[1]", "value": "> 10", "unit": "µM"}]}
{"smiles": "O=C(OC[C@H]1O[C@H](O[C@H]2O[C@H](COC(=O)c3cc(O)c(O)c(O)c3)[C@@H](OC(=O)c3cc(O)c(O)c(O)c3)[C@H](OC(=O)c3cc(O)c(O)c(O)c3)[C@H]2OC(=O)c2cc(O)c(O)c(O)c2)[C@@H](OC(=O)c2cc(O)c(O)c(O)c2)[C@@H](OC(=O)c2cc(O)c(O)c(O)c2)[C@@H]1OC(=O)c1cc(O)c(O)c(O)c1)c1cc(O)c(O)c(O)c1", "note": "[compound 27, α,α-D-Trehalose octakis(3,4,5-trihydroxybenzoate)]", "values": [{"measurement": "inhibitory effect on CMG2-PA interaction (in words)", "setting": "[1]", "value": "did not inhibit CMG2-PA interaction"}]}
{"smiles": "O=C(O[C@@H]1OC[C@@H](OC(=O)c2cc(O)c(O)c(O)c2)[C@@H](OC(=O)c2cc(O)c(O)c(O)c2)[C@H]1OC(=O)c1cc(O)c(O)c(O)c1)c1cc(O)c(O)c(O)c1", "note": "[compound 10]", "values": [{"measurement": "inhibitory effect on CMG2-PA interaction (in words)", "setting": "[1]", "value": "no inhibitory effect"}]}
{"smiles": "O=C(OC[C@H]1O[C@@H](OC(=O)c2cc(O)c(O)c(O)c2)[C@@H](OC(=O)c2cc(O)c(O)c(O)c2)[C@@H](OC(=O)c2cc(O)c(O)c(O)c2)[C@@H]1OC(=O)c1cc(O)c(O)c(O)c1)c1cc(O)c(O)c(O)c1", "note": "[compound 8, 1,2,3,4,6-penta-O-galloyl-β-D-mannopyranose]", "values": [{"measurement": "IC50", "setting": "[4]", "value": "365 ± 129", "unit": "nM"}, {"measurement": "affinity for CMG2 relative to the glucose prototype PGG", "setting": "[1]; FRET based binding assay", "value": "up to 10 x"}, {"measurement": "weight loss", "setting": "[5]; 10 mg/kg intraperitoneally, compared to vehicle-treated control animals", "value": "no significant weight loss"}, {"measurement": "signs of toxicity (weight loss, hunched posture, behavioral abnormalities)", "setting": "[5]; treated mice", "value": "no obvious signs of toxicity"}]}
{"smiles": "O=C(OC[C@H]1O[C@H](O[C@H]2O[C@H](COC(=O)c3ccc(O)c(O)c3O)[C@@H](OC(=O)c3ccc(O)c(O)c3O)[C@H](OC(=O)c3ccc(O)c(O)c3O)[C@H]2OC(=O)c2ccc(O)c(O)c2O)[C@@H](OC(=O)c2ccc(O)c(O)c2O)[C@@H](OC(=O)c2ccc(O)c(O)c2O)[C@@H]1OC(=O)c1ccc(O)c(O)c1O)c1ccc(O)c(O)c1O", "note": "[compound 31, α,α-D-Trehalose octakis(2,3,4-trihydroxybenzoate)]", "values": [{"measurement": "inhibitory effect on CMG2-PA interaction (in words)", "setting": "[1]", "value": "did not inhibit CMG2-PA interaction"}]}
